Measured values from ChEMBL document CHEMBL1143784, “Identification and structure-activity relationships of 1-aryl-3-piperidin-4-yl-urea derivatives as CXCR3 receptor antagonists” (Bioorg Med Chem Lett, 2007).
In brackets after ≈: the same amount, converted by molar mass.

What was measured:
[1] = molecular target: T1, C-X-C chemokine receptor type 3 (Homo sapiens) (UniProt P49682); test: Antagonist activity at human CXCR3 expressed in CHO cells by [35S]GTP-gamma-S binding assay at 10 uM; assay type: functional, cell-based
T1 sequence (whole entry): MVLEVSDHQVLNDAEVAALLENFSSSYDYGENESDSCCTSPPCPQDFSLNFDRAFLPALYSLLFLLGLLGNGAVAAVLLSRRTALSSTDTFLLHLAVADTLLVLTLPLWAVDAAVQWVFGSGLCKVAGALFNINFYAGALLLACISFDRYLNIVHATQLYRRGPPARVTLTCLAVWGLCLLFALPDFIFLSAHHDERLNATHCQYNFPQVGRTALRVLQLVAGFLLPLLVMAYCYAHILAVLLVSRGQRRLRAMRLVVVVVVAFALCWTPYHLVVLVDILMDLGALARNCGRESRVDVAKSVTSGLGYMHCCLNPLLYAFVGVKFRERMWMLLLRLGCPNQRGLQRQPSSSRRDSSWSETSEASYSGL

[2] = molecular target: T2, C-X-C chemokine receptor type 3 (Homo sapiens, UniProt P49682); test: Antagonist activity at human CXCR3 expressed in CHO cells by [35S]GTP-gamma-S binding assay; assay type: functional, cell-based
T2 sequence (P49682 whole entry): T1 sequence (whole entry)

[3] = Clearance in mouse liver microsomes at 0.5 uM; assay type: ADME, Microsome
How it was run: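 Clearance determined in mouse liver microsomes with compound at 0.5 µM.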

[4] = Distribution coefficient, log D of the compound; assay type: physicochemical; settings: octanol/water
[5] = Aqueous solubility at pH 6.5; assay type: physicochemical
[6] = Clearance in mouse at 1 mg/kg, iv; assay type: ADME, organism-based; set-up: dose 1 mg/kg, route intravenous; settings: in vivo
How it was run: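 Mice given 1 mg/kg intravenously; clearance determined.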

[7] = molecular target: Cytochrome P450 2D6 (Homo sapiens, UniProt P10635); test: Inhibition at human CYP2D6; assay type: ADME
[8] = molecular target: T3, C-X-C chemokine receptor type 3 (Mus musculus, UniProt O88410); test: Antagonist activity at mouse CXCR3 by [35S]GTP-gamma-S binding assay; assay type: functional
T3 sequence (O88410 whole entry): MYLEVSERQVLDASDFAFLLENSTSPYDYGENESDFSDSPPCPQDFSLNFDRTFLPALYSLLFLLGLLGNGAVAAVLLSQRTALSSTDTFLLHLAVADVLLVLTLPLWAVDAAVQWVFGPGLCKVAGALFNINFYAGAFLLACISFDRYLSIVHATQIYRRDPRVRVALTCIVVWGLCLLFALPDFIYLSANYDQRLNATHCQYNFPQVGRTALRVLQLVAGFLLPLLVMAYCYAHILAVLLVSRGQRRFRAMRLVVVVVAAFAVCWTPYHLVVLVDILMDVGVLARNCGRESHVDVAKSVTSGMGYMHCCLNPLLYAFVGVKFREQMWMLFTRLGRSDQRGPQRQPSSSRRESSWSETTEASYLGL

Cytochrome P450 2D6, sequence (P10635 whole entry): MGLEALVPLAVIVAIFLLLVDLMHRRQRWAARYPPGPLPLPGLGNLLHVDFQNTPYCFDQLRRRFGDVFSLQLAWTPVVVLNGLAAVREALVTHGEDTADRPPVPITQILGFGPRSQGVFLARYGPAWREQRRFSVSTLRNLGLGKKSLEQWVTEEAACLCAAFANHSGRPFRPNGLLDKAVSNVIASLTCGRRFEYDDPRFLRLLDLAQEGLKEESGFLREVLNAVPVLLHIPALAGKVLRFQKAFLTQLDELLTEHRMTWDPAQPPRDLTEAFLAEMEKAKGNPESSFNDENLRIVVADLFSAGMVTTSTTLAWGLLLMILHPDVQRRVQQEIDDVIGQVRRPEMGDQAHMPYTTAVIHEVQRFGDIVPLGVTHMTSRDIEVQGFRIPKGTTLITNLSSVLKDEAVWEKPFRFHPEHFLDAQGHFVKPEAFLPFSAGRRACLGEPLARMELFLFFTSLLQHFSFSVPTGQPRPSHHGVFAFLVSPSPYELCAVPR

SMILES	Ki [2]	also measured
O=C(Nc1ccc2ccccc2c1)NC1CCN(CC23C=CC(CC2)C3)CC1 (stereo not given)		Intrinsic activity [1]: < 50%
O=C(Nc1ccsc1)NC1CCN(C/C2=C/CCCCCC2)CC1		Intrinsic activity [1]: < 50%
O=C(Nc1cc(C(F)(F)F)cc(C(F)(F)F)c1)NC1CCN(C/C2=C/CCCCCC2)CC1	36 nM	
COC(=O)c1cccc(NC(=O)NC2CCN(CC3=CC[C@H]4C[C@@H]3C4(C)C)CC2)c1	376 nM	
CC1(C)[C@H]2CC=C(CN3CCC(NC(=O)Nc4ccc(OC(F)(F)F)cc4)CC3)[C@@H]1C2	175 nM	
O=C(Nc1cccc(OC(F)(F)F)c1)NC1CCN(C/C2=C/CCCCCC2)CC1	104 nM	
CC1(C)[C@H]2CC=C(CN3CCC(NC(=O)Nc4ccc(-c5ccc(C(F)(F)F)cc5)s4)CC3)[C@@H]1C2	39 nM	
CC1(C)[C@H]2CC=C(CN3CCC(NC(=O)Nc4cc(F)cc(OC5CCOC5)c4)CC3)[C@@H]1C2 (stereo not given in full)	83 nM	microsomal CLint at 0.5 µM [3]: 97 µL/min/mg; logD [4]: 3; solubility [5]: 874 µg/mL (≈ 1910 µM)
CC1(C)[C@H]2CC=C(CN3CCC(NC(=O)Nc4cccc(CN5CCOCC5)c4)CC3)[C@@H]1C2		Intrinsic activity [1]: < 50%
CC1(C)[C@H]2CC=C(CN3CCC(NC(=O)Nc4ccc(-c5ccccc5)s4)CC3)[C@@H]1C2	191 nM	
COC(=O)c1cccc(NC(=O)NC2CCN(C/C3=C/CCCCCC3)CC2)c1	660 nM	
CC(=O)c1cccc(NC(=O)NC2CCN(C/C3=C/CCCCCC3)CC2)c1	637 nM	
CC1(C)[C@H]2CC=C(CN3CCC(NC(=O)Nc4cncc(-c5ccsc5)c4)CC3)[C@@H]1C2	107 nM	
O=C(Nc1cc(Cl)nc(Cl)c1)NC1CCN(C/C2=C/CCCCCC2)CC1	3400 nM	
CC1(C)[C@H]2CC=C(CN3CCC(NC(=O)Nc4cc(C(F)(F)F)ccc4F)CC3)[C@@H]1C2	229 nM	
O=C(Nc1ccc(-c2ccccc2)s1)NC1CCN(C/C2=C/CCCCCC2)CC1	108 nM	
CC1(C)[C@H]2CC=C(CN3CCC(NC(=O)Nc4cccc(C(=O)O)c4)CC3)[C@@H]1C2		Intrinsic activity [1]: < 50%
COc1cccc(-c2ccc(NC(=O)NC3CCN(CC4=CC[C@H]5C[C@@H]4C5(C)C)CC3)s2)c1	29 nM	
CC1(C)[C@H]2CC=C(CN3CCC(NC(=O)Nc4cc(F)cc(F)c4)CC3)[C@@H]1C2	171 nM	
O=C(Nc1cccc2ccccc12)NC1CCN(C/C2=C/CCCCCC2)CC1		Intrinsic activity [1]: < 50%
CC1(C)[C@H]2CC=C(C[N+]3(C)CCC(NC(=O)Nc4cc(F)cc(C(F)(F)F)c4)CC3)[C@@H]1C2.[I-] (stereo not given in full)	28 nM	clearance [6]: 34.5 mL/min/kg; microsomal CLint at 0.5 µM [3]: 66 µL/min/mg; logD [4]: 2.35; solubility [5]: 55 µg/mL
O=C(Nc1cc(F)cc(C(F)(F)F)c1)NC1CCN(C/C2=C/CCCCCC2)CC1	47 nM	
COc1cccc(NC(=O)NC2CCN(CC3=CC[C@H]4C[C@@H]3C4(C)C)CC2)c1	429 nM	

SMILES	Ki [2]	also measured
CC1(C)[C@H]2CC=C(CN3CCC(NC(=O)Nc4ccccc4)CC3)[C@@H]1C2	2000 nM	
CC1(C)[C@H]2CC=C(CN3CCC(NC(=O)Nc4cncc(-c5cccs5)c4)CC3)[C@@H]1C2	70 nM	clearance [6]: 112 mL/min/kg; microsomal CLint at 0.5 µM [3]: 324 µL/min/mg; logD [4]: 3.47; solubility [5]: 4 µg/mL (≈ 9.16 µM)
CC1(C)C2CC=C(CCN3CCC(NC(=O)Nc4ccc5ccccc5c4)CC3)C1C2 (stereo not given)	290 nM	
O=C(Nc1cc(Cl)cc(Cl)c1)NC1CCN(C/C2=C/CCCCCC2)CC1	41 nM	
CC1(C)[C@H]2CC=C(CN3CCC(NC(=O)Nc4cccc(OC(F)(F)F)c4)CC3)[C@@H]1C2	31 nM	
O=C(Nc1ccc(Oc2ccccc2)cc1)NC1CCN(C/C2=C/CCCCCC2)CC1	306 nM	
CC1(C)[C@H]2CC=C(CN3CCC(NC(=O)Nc4cncc(Br)c4)CC3)[C@@H]1C2	171 nM	
CC(=O)c1cccc(NC(=O)NC2CCN(CC3=CC[C@H]4C[C@@H]3C4(C)C)CC2)c1	258 nM	
O=C(Nc1ccc2ccccc2c1)NC1CCN(C/C2=C/CCCCCC2)CC1	110 nM	Ki [7]: 600 nM; logD [4]: 4.95; Ki [8]: 400 nM; solubility [5]: 1 µg/mL (≈ 2.55 µM)
CC1(C)[C@H]2CC=C(CN3CCC(NC(=O)Nc4cccc(OC5CCOC5)c4)CC3)[C@@H]1C2 (stereo not given in full)	141 nM	clearance [6]: 222 mL/min/kg; microsomal CLint at 0.5 µM [3]: 287 µL/min/mg; logD [4]: 3.87; solubility [5]: 927 µg/mL (≈ 2110 µM)
CC1(C)[C@H]2CC=C(CN3CCC(NC(=O)Nc4cc(C(F)(F)F)cc(C(F)(F)F)c4)CC3)[C@@H]1C2	73 nM	
O=C(Nc1cccc(C(F)(F)F)c1)NC1CCN(C/C2=C/CCCCCC2)CC1	88 nM	
CC1(C)[C@H]2CC=C(CN3CCC(NC(=O)Nc4cccc(OC5CCOCC5)c4)CC3)[C@@H]1C2	191 nM	
O=C(Nc1ccc2ccccc2c1)NC1CCN(CCc2ccccc2)CC1	1300 nM	
CC(C)(C)c1ccc(NC(=O)NC2CCN(C/C3=C/CCCCCC3)CC2)cc1	1040 nM	
O=C(Nc1cccc(Cl)c1)NC1CCN(C/C2=C/CCCCCC2)CC1	201 nM	
CC1(C)[C@H]2CC=C(CN3CCC(NC(=O)Nc4cc(F)cc(C(F)(F)F)c4)CC3)[C@@H]1C2	16 nM	
N#Cc1ccc(NC(=O)NC2CCN(C/C3=C/CCCCCC3)CC2)cc1		Intrinsic activity [1]: < 50%
CC1(C)[C@H]2CC=C(CN3CCC(NC(=O)Nc4ccc(-c5ccccc5Cl)s4)CC3)[C@@H]1C2	46 nM	
O=C(Nc1ccc2ccccc2c1)NC1CCN(CCCc2ccccc2)CC1	2200 nM	
CC1(C)[C@H]2CC=C(CN3CCC(NC(=O)Nc4ccc(F)c(C(F)(F)F)c4)CC3)[C@@H]1C2	81 nM	
CC1(C)[C@H]2CC=C(CN3CCC(NC(=O)Nc4cccc(CO)c4)CC3)[C@@H]1C2		Intrinsic activity [1]: < 50%
N#Cc1cccc(NC(=O)NC2CCN(C/C3=C/CCCCCC3)CC2)c1		Intrinsic activity [1]: < 50%
